According to ChEMBL document CHEMBL4007453, “Identification of Non-Nucleoside Inhibitors of the Respiratory Syncytial Virus Polymerase Complex” (J Med Chem, 2017):
≈ marks a conversion by molar mass, not a printed value.

Legend:
[1] = Inhibition of recombinant Respiratory syncytial virus-A2-L19F RNA-dependent RNA polymerase complex D489E mutant transfected with firefly luciferase gene at SMASh domain in human BEAS2B cells infected with Respiratory syncytial virus-A2-L19F assessed as reduction in viral replication measured after […] by bioluminescence assay; format: cell-based; settings: human respiratory syncytial virus, A2-L19F, BEAS-2B
Outline: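 BEAS-2B cells (1.5×10^4/well) received 3-fold serial compound dilutions prepared in three repeats (top concentration 10 µM) and were infected with firefly-luciferase/SMASh reporter RSV-A2-L19F D489E (MOI 0.1). Luminescence was converted to % inhibition against four-replicate positive and negative controls per plate. EC50 came from four-parameter variable-slope regression.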

[2] = tested on: BEAS-2B; assay: Cytotoxicity against human BEAS2B cells after 48 hrs by PrestoBlue staining based fluorescence assay; format: cell-based
Outline: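 Uninfected BEAS-2B cells were exposed to compound for 48 h at 37°C. PrestoBlue was added and incubated 90 min at 37°C, then fluorescence was read (ex 560 nm, em 590 nm). Cytotoxic was defined as metabolic activity <70% of vehicle control. Highest concentration assessed for cytotoxicity was 90 µM, and CC50 came from four-parameter variable slope regression.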

[3] = Inhibition of recombinant mkate-tagged-Respiratory syncytial virus-A2-L19F RNA-dependent RNA polymerase D489E mutant in human BEAS2B cells infected with Respiratory syncytial virus-A2-L19F assessed as reduction in progeny release measured after 48 hrs postinfection by fluorescence assay based progeny virus yield-based dose-response assay; format: cell-based; settings: BEAS-2B
Outline: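 Cells in 12-well format infected with mKate-expressing recRSV-A2-L19F (MOI 0.05 particles/cell) in the presence of serial compound dilutions at 37°C. Cell-associated progeny harvested 48 h post-infection and released by one freeze/thaw cycle. Titres determined by TCID50 titration. Two repeats; EC50 derived by regression.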

[4] = tested on: Respiratory syncytial virus; assay: Inhibition of Respiratory syncytial virus-A2-L19F RNA-dependent RNA polymerase complex D489E mutant in human BEAS2B cells infected with Respiratory syncytial virus-A2-L19F by firefly luciferase reporter-based RSV minigenome assay; format: cell-based
[5] = Selectivity index, ratio of CC50 for human BEAS2B cells to EC50 for inhibition of recombinant mkate-tagged-Respiratory syncytial virus-A2-L19F RNA-dependent RNA polymerase complex D489E mutant in human BEAS2B cells infected with Respiratory syncytial virus-A2-L19F; format: toxicity, cell-based; settings: read-out: Ratio CC50/EC50
Outline: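 SI is CC50/EC50 in BEAS-2B cells. EC50 came from reporter RSV dose-response, 3-fold dilutions, top 10 µM. […] Both values from four-parameter variable-slope regression.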

[6] = Aqueous solubility of the compound in phosphate buffered saline at pH 7.4 after 90 mins by laser nephelometric method; format: physicochemical
Outline: (§1)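 Stocks of 30 mg/mL in DMSO were serially diluted in DMSO, then into buffer to final 300 down to 1.5 µg/mL at 1% final DMSO. Diluent was PBS for pH 7.4 and citrate buffer for pH 3 and 5. Plates stood 90 min at ambient temperature. Forward-scatter laser nephelometry gave the concentration at which precipitation began.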

[7] = Aqueous solubility of the compound in citrate buffer at pH 5 after 90 mins by laser nephelometric method; format: physicochemical; outline: as §1
[8] = Aqueous solubility of the compound in citrate buffer at pH 3 after 90 mins by laser nephelometric method; format: physicochemical; outline: as §1
[9] = tested on: Liver; assay: Drug level in mouse liver microsomes treated with at 1 uM GRP-74915 by LC-MS analysis; format: ADME, microsome

Row | Compound | EC50 [1] [µM] | CC50 [2] [µM] | selectivity ratio [5] | also measured
1 | Cc1cc[nH]c1C(=O)N1CCCn2nc(C(=O)Nc3ccccc3)cc2C1 | > 10 | – | – | –
2 | O=C(Nc1ccccc1)c1cc2n(n1)CCCN(C(=O)c1occ3c1CCC3)C2 | 10 | 10 | – | –
3 | CC(C)c1cc(C(=O)NCc2noc(-c3cccs3)n2)n(C)n1 | – | – | – | EC50 [3]: 0.03 µM; inhibition [4]: Dose-dependent effect
4 | O=C(Nc1ccccc1)c1cc2n(n1)CCCN(S(=O)(=O)c1ccco1)C2 | > 10 | – | – | –
5 | Cc1ccn(C)c1C(=O)N1CCCn2nc(C(=O)Nc3ccccc3)cc2C1 | > 10 | – | – | –
6 | Cc1ccoc1C(=O)N1CCCn2nc(NC(=O)c3ccccc3)cc2C1 | > 10 | – | – | –
7 | Cc1ccoc1C(=O)N1CCCn2nc(C(=O)NCc3ccccc3)cc2C1 | 1.2 | 50 | 42 | –
8 | O=C(Nc1ccccc1)c1cc2n(n1)CCCN(C(=O)c1occc1Cl)C2 | 0.76 | 30 | 39 | –
9 | Cc1nc2ccccn2c1CN(C)C(=O)c1cc(COc2ccc(F)cc2F)on1 | – | – | – | EC50 [3]: 0.05 µM; inhibition [4]: Dose-dependent effect
10 | O=C(Nc1ccccc1)c1cc2n(n1)CCCN(C(=O)c1occc1C(F)(F)F)C2 | 5.4 | 30 | 6 | –
11 | Cc1cc(C(=O)N2CCCn3nc(C(=O)Nc4ccccc4)cc3C2)oc1C | > 10 | – | – | –
12 | Cc1ccoc1C(=O)N1CCn2nc(C(=O)Nc3ccccc3)cc2C1 | > 10 | – | – | –
13 | Cc1cc(C)c(C(=O)N2CCCn3nc(C(=O)Nc4ccccc4)cc3C2)o1 | 0.96 | 2.6 | – | –
14 | Cc1ccoc1C(=O)N1CCCn2nc(C(=O)Nc3cncnc3)cc2C1 | > 10 | – | – | –
15 | COc1ccc(NC(=O)c2cc3n(n2)CCCN(C(=O)c2occc2C)C3)cc1 | 0.32 | 90 | 281 | –
16 | Cc1ccoc1C(=O)N1CCCn2nc(C(=O)N(C)c3ccccc3)cc2C1 | 10 | > 90 | > 9 | solubility kinetic at 1.5 h [6]: 0.058 mg/mL (≈ 153 µM); solubility kinetic at 1.5 h [7]: 0.025 mg/mL (≈ 66.1 µM); solubility kinetic at 1.5 h [8]: 0.02 mg/mL (≈ 52.8 µM)
17 | Cc1ccc(NC(=O)c2cc3n(n2)CCCN(C(=O)c2occc2C)C3)cc1 | 0.41 | 30 | 73 | –
18 | O=C(Nc1ccccc1F)c1cc2n(n1)CCCN(C(=O)c1ccco1)C2 | 0.32 | 3.7 | 12 | –
19 | Cc1coc(C(=O)N2CCCn3nc(C(=O)Nc4ccccc4)cc3C2)c1C | 2.25 | 30 | 13 | –
20 | COc1cc(N2CCCC(CO)(Cc3cccc(Cl)c3)C2)ncn1 (stereo unspecified) | – | – | – | EC50 [3]: 0.13 µM; inhibition [4]: Dose-dependent effect
21 | Cc1ccsc1C(=O)N1CCCn2nc(C(=O)Nc3ccccc3)cc2C1 | > 10 | – | – | –
22 | Cc1ccoc1C(=O)N1CCCn2nc(C(=O)O)cc2C1 | – | – | – | Drug metabolism [9]: Metabolite_Detected
